Experimental data from different studies.
Lines come from different studies, so protocols differ.
Target: Mitogen-activated protein kinase kinase kinase 4 (MAP3K4, Homo sapiens, UniProt Q9Y6R4)

The remaining binding of `F[C@@H]1CCN(c2nccc(-c3cnn4ncccc34)n2)C1` is reported as 78% (binding; 1 µM).
For `C[C@@H](c1ccc(-n2cnc3c(N)ncnc32)cc1)N1CCc2nn(C)c(Cc3ccccc3)c2C1=O`, the remaining binding was 100% (binding; competition with immobilised ligand; 0.1 µM).
`CCC(=O)N[C@H]1CC[C@@H](C(=O)N(C)c2ccc(-c3nc4ccccc4o3)cc2)C1` has a remaining binding of 100% (cell-free assay; competition with immobilised ligand; 1 µM).
For `N[C@@H]1CCN(c2nccc(-c3cnn4ncccc34)n2)C1`, the remaining binding was 100% (binding; 1 µM).
`N#Cc1ccccc1CSc1nnc2c(n1)[nH]c1ccccc12` gave a remaining binding of 100% (binding; competition with immobilised ligand; 10 µM).
For `O=C(NCCCN1CCOCC1)c1ccc(Nc2nccc(-c3cc4ccccc4s3)n2)cc1`, the remaining binding was 68% (binding; competition with immobilised ligand; 1 µM).
With `O=C(NCC1CCOCC1)c1n[nH]cc1NC(=O)c1c(F)cccc1F` the remaining binding was 100% (binding; competition with immobilised ligand; 1 µM).
With `C[C@@H]1CCN(c2nccc(-c3cnn4ncccc34)n2)C1` the remaining binding was 100% (binding; 1 µM).
`CNC(=O)[C@@H]1CC[C@@H](n2c(-c3ccc4cnccc4c3)nc3ccc(C(=O)NCc4cccc(C(N)=O)c4)cc32)C1` gave a remaining binding of 100% (binding; competition with immobilised ligand; 1 µM).
The remaining binding of `Cc1nc(N2CC[C@@H](O)C2)ncc1-c1cc(C(F)(F)F)cc2[nH]ncc12` is reported as 100% (binding; competition with immobilised ligand; 1 µM).
For `O=C(c1ccc(Nc2ncc(Cl)c(-c3ccc(Cl)s3)n2)cc1)N1CCC(N2CCCC2)CC1`, the remaining binding was 61% (binding; competition with immobilised ligand; 1 µM).
The remaining binding of `CN(CCCC(F)(F)F)c1nccc(-c2cnn3ncccc23)n1` is reported as 81% (binding; 1 µM).
The remaining binding of `C[C@@H]1CN(c2cc(-c3n[nH]c4ccc(OC5(C)CC5)cc34)ncn2)C[C@H](C)O1` is reported as 100% (cell-free assay; competition with immobilised ligand; 0.1 µM).
`c1cncc(-c2cccc(Nc3nccc(NC4CCCCC4)n3)c2)c1` has a remaining binding of 88% (binding; competition with immobilised ligand; 10 µM).
The remaining binding of `CC(C)(C)c1ccc(-c2nc(CBr)nn2-c2cccc(O)c2)cc1` is reported as 91% (cell-free assay; competition with immobilised ligand; 10 µM).
With `C[C@@H]1CN(c2ccc3ncc(-c4ccc5[nH]nc(C6CC6)c5c4)n3n2)C[C@H](C)O1` the remaining binding was 100% (binding; competition with immobilised ligand; 0.5 µM).
The remaining binding of `C[C@@]1(Cc2ccc(C#N)cc2)C(=O)N(c2cc(Cl)cc(Cl)c2)c2ncc(C(=O)NC3(c4nc(C5CCC5)no4)CC3)n21` is reported as 100% (cell-free assay; competition with immobilised ligand; 1 µM).
`CN(C)c1ncc(F)c(-c2cnn3ncccc23)n1` has a remaining binding of 100% (binding; 1 µM).
`CN(C)C(=O)Cn1cc(-c2nc(C3(c4ccc(-c5cnc(N)nc5)cc4)CC3)no2)cn1` has a remaining binding of 92% (cell-free assay; competition with immobilised ligand; 1 µM).
For `O=C(c1ccc(Nc2nccc(-c3cc4ccccc4s3)n2)cc1)N1CCC(N2CCCC2)CC1`, the remaining binding was 70% (binding; competition with immobilised ligand; 1 µM).
`Cc1c[nH]c2nccc(Oc3c(F)cc(Nc4cc(Cl)nc(N)n4)cc3F)c12` has a remaining binding of 100% (cell-free assay; competition with immobilised ligand; 0.1 µM).
`Nc1ncc2c(n1)-c1c([nH]c3ccc(C#CC4CC4)cc13)CCCC2` gave a remaining binding of 92% (binding; competition with immobilised ligand; 1 µM).
The remaining binding of `CN(C)c1nccc(-c2cnc3ncccn23)n1` is reported as 100% (binding; 1 µM).
The remaining binding of `O=C(N[C@H]1CCCCC/C=C\C2C[C@@]2(C(=O)O)NC(=O)[C@@H]2C[C@@H](Oc3ccncc3)CN2C1=O)OC1CCCC1` (stereo partly drawn) is reported as 91% (binding; competition with immobilised ligand; 1 µM).
